Source: PubChem
PglD DTNB: C. jejuni PglD acetyltransferase inhibitors, primary screen, biochemical, DTNB colorimetric, single point; purified PglD enzyme, DTNB colorimetric CoA detection; 0.098% of 360,000 active; inhibition, % at 12.5 µM; in the data active = inhibition above about 16%, passing the limit was not always enough
Yeast superoxide: reduction of superoxide in aged yeast, primary screen, HTS. superoxide response (% of plate mean), % at 10 µM. S. cerevisiae aged cells, superoxide DHE fluorescence; hits give low values. 0.18% of 330,000 active;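 active = superoxide response under a set limit, about three screen SD below normal, cut at about 65% in these data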;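 also: yeast aged for seven days with compound at 30 °C before DHE staining; 100% = average MFI of all compound-treated wells on the plate with controls excluded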
Mot1-301 SUMO: yeast Mot1-301 growth rescue at high temperature, primary screen, SUMOylation pathway inhibitor project, S. cerevisiae, ATP luminescence, 38.5C. S. cerevisiae Mot1-301 growth rescue; percent above DMSO median, 100 means doubled. growth rescue, % at 18.8 µM. 1% of 320,000 active;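 active = every valid replicate shows activation above 250% relative to neutral control wells; inactive = the rest, any valid replicate at or below 250%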;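 also: OY570 slx delta 5 strain wells were the positive control but not used for scaling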
Cneo AK release: Cryptococcus neoformans cell lysis inducers, primary screen, AK release luminescence, single concentration; 0.2% of 360,000 active; C. neoformans lysis, adenylate kinase release luminescence, 4 h; normalised: neutral wells 0, clomiphene wells 100; lysis activity, % at 15 µM;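 active = mean lysis activity across replicates of at least 80%, whatever share of replicates individually reach that level; inactive = mean lysis activity below 80%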
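Assay system: Cryptococcus neoformans yeast cells / Dosing: single-point compound dose / Timing: 4 h at 37 °C static, read 1 h later / Measured by: luminescence of released adenylate kinase using an AK detection reagent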
Ecoli rRNA inh: reduced GFP signal of wild-type E. coli, primary screen, bacterial rRNA inhibitor project, GFP/RFP fluorescence, OD600, single point | E. coli WT GFP vs humanized-ribosome RFP mutants, 24 h; hits give low values; DMSO median 0, no signal -100 | GFP signal change (wild-type ribosome), % (concentration not given with the values) | 1.6% of 350,000 active;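 active = significant combined selectivity score with lowered wild-type GFP, culture density cut under 30%, mutant RFP and density less affected; inactive = any of these conditions unmet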
Yeast Mot1 SUMO: growth restoration of Mot1-301 yeast on galactose, dose response, SUMO pathway inhibitor project, whole organism, S. cerevisiae, ATP luminescence, cherry-picked samples; shares compounds with Mot1-301 SUMO; S. cerevisiae Mot1-301 galactose growth, 24 h; -100 = growth of slx-deleted rescue strain; growth activity, percent, % at 42 µM; 2,300 tested, under 10 active; AID 493004, 2010;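 active = Signal drops as the depositor expects, and the fitted half-maximal dose is no more than ten times the top valid tested dose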;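 also: more negative values mean stronger growth rescue toward the control strain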
An asterisk follows results filed as active. Shown are actives, neighbours in structure and some others; about 2.2% of the full set was active somewhere.

`Cc1c(OC(C)C(=O)N2C[C@H]3C[C@@H](C2)c2cccc(=O)n2C3)ccc2c3c(c(=O)oc12)CCCC3` (stereo not given in full) gave PglD DTNB 0, Yeast superoxide 106, Mot1-301 SUMO 684*, Cneo AK release 1, Ecoli rRNA inh -5 and Yeast Mot1 SUMO 1.
For Cc1cccc(NC(=S)NNC(=O)c2cccc([N+](=O)[O-])c2)c1 the results were PglD DTNB 11, Yeast superoxide 109, Mot1-301 SUMO -5, Cneo AK release -5 and Ecoli rRNA inh -11.
S=C(NCCc1ccccc1)N/N=C/c1c(Cl)cccc1Cl was read as Yeast superoxide 97 and Mot1-301 SUMO -17.
Screening O=C(N=Nc1c(O)[nH]c2ccc(Br)cc12)c1ccco1 returned PglD DTNB -6, Cneo AK release 0 and Ecoli rRNA inh -6.
`CC(C)C(OC(=O)CN1C(=O)COc2ccccc21)C(=O)NC1CCCC1` (stereo not given) gave PglD DTNB 3, Yeast superoxide 113, Mot1-301 SUMO 784*, Cneo AK release -1 and Yeast Mot1 SUMO 0.
For C(=N\Nc1nc(-c2cccnc2)nc2ccccc12)/c1ccccc1 the results were PglD DTNB 1, Yeast superoxide 102, Mot1-301 SUMO -1 and Cneo AK release -3.
For COc1cc(NC(=O)CCN2CCN(Cc3ccccc3)CC2)cc(OC)c1 the results were PglD DTNB 4, Yeast superoxide 96, Mot1-301 SUMO 696*, Cneo AK release 0 and Yeast Mot1 SUMO 0.
Screening C[C@@H]1CN([C@H](C)CO)C(=O)Cc2cc(NC(=O)NC3CCCCC3)ccc2O[C@H]1CN(C)S(=O)(=O)c1ccc(F)cc1 returned PglD DTNB -6, Cneo AK release 1 and Ecoli rRNA inh -2.
For CC1CCN(CCCOc2ccc(OCc3ccccc3)cc2)CC1 the results were PglD DTNB 3, Yeast superoxide 93, Mot1-301 SUMO 551*, Cneo AK release -3, Ecoli rRNA inh -4 and Yeast Mot1 SUMO 0.
For C[C@H]1CN([C@@H](C)CO)C(=O)c2cc(-c3ccc(F)cc3)cnc2O[C@H]1CN(C)C(=O)c1ccc(F)cc1 the results were PglD DTNB 0, Cneo AK release 19 and Ecoli rRNA inh -3.
For CCOC(=O)N1CCN(c2cc3[nH]c(=S)[nH]c3cc2F)CC1 the results were PglD DTNB 5, Yeast superoxide 107, Mot1-301 SUMO 400*, Cneo AK release -4 and Yeast Mot1 SUMO 0.
For COc1ccc(CN(C)C(=O)c2sccc2-c2ccccc2)c(OC)c1 the results were PglD DTNB 5, Yeast superoxide 95, Mot1-301 SUMO 485*, Cneo AK release -1, Ecoli rRNA inh -50 and Yeast Mot1 SUMO 0.
`O=C(c1cc2ccccc2o1)N1CCN(C/C=C/c2ccccc2)CC1` gave PglD DTNB 0, Yeast superoxide 94, Mot1-301 SUMO 541*, Cneo AK release 3 and Yeast Mot1 SUMO 0.
O=C(O)c1ccc(S(=O)(=O)N2CCN(c3ccccn3)CC2)cc1 was read as PglD DTNB -5, Yeast superoxide 100, Mot1-301 SUMO 763*, Cneo AK release 0, Ecoli rRNA inh 2 and Yeast Mot1 SUMO 0.
`CCCC#Cc1ccc([C@@H]2[C@@H](CO)N3C(=O)CN(C(=O)c4cccc(F)c4)C[C@H]23)cc1` gave Ecoli rRNA inh 3.
Screening C[C@@H]1CN([C@@H](C)CO)S(=O)(=O)c2ccc(-c3cccnc3)cc2O[C@H]1CN(C)C(=O)NC1CCCC1 returned PglD DTNB -1, Cneo AK release 2 and Ecoli rRNA inh -2.
Screening O=C(N/C(=C/c1cccs1)C(=O)N1CCCCCC1)c1ccccc1 returned PglD DTNB -2, Yeast superoxide 83, Mot1-301 SUMO 5 and Cneo AK release -1.
For CCOC(=O)NNC(=O)CCn1c2c(c3ccccc31)CCCC2 the results were Yeast superoxide 109, Mot1-301 SUMO 960*, Ecoli rRNA inh -17* and Yeast Mot1 SUMO 0.
For CC(=O)Nc1ccc(S(=O)(=O)Nc2ccc(S(=O)(=O)Nc3ncccn3)cc2)cc1 the results were PglD DTNB -2, Yeast superoxide 111, Mot1-301 SUMO active, Cneo AK release 0, Ecoli rRNA inh 4 and Yeast Mot1 SUMO 0.
`Cc1nc(CCNC(=O)c2ccccc2)cs1` gave Yeast superoxide 92, Mot1-301 SUMO 641* and Yeast Mot1 SUMO 0.
For C[C@@H]1CN([C@H](C)CO)C(=O)CCCn2cc(nn2)CO[C@@H]1CN(C)Cc1ccc2c(c1)OCCO2 the results were PglD DTNB 0, Cneo AK release -6 and Ecoli rRNA inh 0.
CC(=O)c1ccc(Nc2cc(C)nc3ccccc23)cc1 was read as Yeast superoxide 109, Mot1-301 SUMO 574*, Ecoli rRNA inh 22 and Yeast Mot1 SUMO 0.
For O=C(O)C[C@@H]1C=C[C@@H](NC(=O)Nc2ccccc2)[C@H](CO)O1 the results were PglD DTNB -1, Cneo AK release -2 and Ecoli rRNA inh 1.
For CCC1CCCCN1CCCNC(=O)C1CCC(CNS(=O)(=O)c2c(C)cc(C)cc2C)CC1 (stereo not given) the results were PglD DTNB -6, Yeast superoxide 89, Mot1-301 SUMO 509*, Cneo AK release 1, Ecoli rRNA inh 1 and Yeast Mot1 SUMO 0.
`Cc1ccccc1NC(=O)c1ccco1` gave PglD DTNB -1, Yeast superoxide 106, Mot1-301 SUMO 214, Cneo AK release -1 and Ecoli rRNA inh 19.
`O=S(=O)(Cc1cc(-c2ccccc2)no1)c1ccccc1` gave Yeast superoxide 96, Mot1-301 SUMO 643*, Ecoli rRNA inh -10 and Yeast Mot1 SUMO 0.
For C[C@@H]1CN([C@@H](C)CO)C(=O)c2cc(NS(=O)(=O)c3cn(C)cn3)ccc2O[C@@H]1CN(C)C(=O)Nc1ccc(F)cc1 the results were Ecoli rRNA inh 5.
